The subject of assay [1] is Human alphaherpesvirus 1. Kind of assay: Inhibitory index against HSV-1 ribonucleotide reductase. The essentials:
(§1)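 Index per eq 1 combines kinact and percent inhibition of initial velocity from reductase reactions ±5 μM inhibitor (unless otherwise indicated). 0.99 is subtracted from the calculated ratio, so a non-inhibiting, non-inactivating compound scores zero. HSV-1 and human enzymes were assayed under their respective conditions.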

For assay [2], the target named is T1, Ribonucleoside-diphosphate reductase RR1 (Homo sapiens) (UniProt P23921+Q7LG56+P31350). Put plainly: Inhibitory index against human ribonucleotide reductase. In kind it is protein-complex assay. The essentials: as §1
Assay [3] deals with T1, Ribonucleoside-diphosphate reductase RR1 (Homo sapiens). Put plainly: Apparent enzyme activity measured as the ratio of HSV-1 and human enzyme inhibition induces. It counts as functional. Conditions: Human alphaherpesvirus 1. The procedure, abridged:
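Apparent selectivity is the ratio of HSV-1 to human inhibition indices, each from eq 1 at 5 μM inhibitor or at the indicated concentration for each enzyme.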

Assay [4] relates to Human alphaherpesvirus 1. Kind of assay: Inhibition of HSV-1 ribonucleotide reductase. Also on record: concentration or dose not given beside the values. Conditions: concentration not given here. The essentials: (§2)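 Partially purified HSV-1 ribonucleotide reductase, assayed by reduction of purified [14C]CDP in 200 mM Hepes Na+ pH 7.7, 10 mM dithiothreitol, 2 μM CDP (500 Ci/mol, 3–4 × Km), with and without 5 μM inhibitor unless otherwise indicated. First-order kinact (per hour) and v0 of decelerating product time courses come from iterative nonlinear least squares. kinact is the net increase over the uninhibited control, and % inhibition refers to v0.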

The test system of assay [5] is Human alphaherpesvirus 1. Kind of assay: Inactivation of HSV-1 ribonucleotide reductase at rate constant K inact. The procedure, abridged:
as §2

Assay [6] addresses T1, Ribonucleoside-diphosphate reductase RR1 (Homo sapiens). Put plainly: Inactivation of human ribonucleotide reductase at rate constant K inact. It counts as protein-complex assay. The procedure, abridged:
(§3)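 The ATP contributed about 3 μM iron, keeping inhibitors iron-complexed. Reactions ran ±5 μM inhibitor unless otherwise indicated. kinact (per hour, net over the control) and v0 came from iterative nonlinear least-squares fits of decelerating time courses.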

The target is the same in assay [7]. Kind of assay: Inhibition of human ribonucleotide reductase. It counts as protein-complex assay. Also on record: concentration or dose not given beside the values. The following applies: concentration not given here. The procedure, abridged:
as §3

Regarding `COc1ccc(N/C(S)=N/N=C(\S)N/N=C(\C)c2ccccn2)cc1`, the Inhibitory index in assay [1] was found to be 29; in assay [2], 1.1. In assay [3], the Apparent selectivity (HSV-1/human inhibition index ratio) is 28. Moreover, the inhibition came out at 45% in assay [4] and 52% in assay [7]. The kinact in assay [5] is 16 h⁻¹; in assay [6] it was 0 h⁻¹.

Take `C/C(=N\N=C(/S)N/N=C(\S)Nc1ccc(Cl)cc1)c1ccccn1`: the Inhibitory index in assay [1] was found to be 99; in assay [2], 2.6. Further, in assay [3], the Apparent selectivity (HSV-1/human inhibition index ratio) stood at 38. Besides, the inhibition in assay [4] turned out to be 61%; in assay [7], 73%. Also, the inactivation rate constant (kinact) stood at 39 h⁻¹ in assay [5] and 0 h⁻¹ in assay [6].

Take `C/C(=N\N=C(/S)N/N=C(\S)Nc1cccc(C#N)c1)c1ccccn1`: the Inhibitory index in assay [1] worked out at 32; in assay [2] it was 6.6. The Apparent selectivity (HSV-1/human inhibition index ratio) in assay [3] turned out to be 4.8. Also, the inhibition in assay [4] was 0%; in assay [7], 80%. Moreover, the kinact stood at 32 h⁻¹ in assay [5] and 0.6 h⁻¹ in assay [6].

In the case of `COc1ccc([N+](=O)[O-])cc1/N=C(\S)N/N=C(\S)N/N=C(\C)c1ccccn1`, the Inhibitory index in assay [1] was determined as 71; in assay [2], 3.5. Further, the Apparent selectivity (HSV-1/human inhibition index ratio) in assay [3] is 21. Further, the inhibition in assay [4] turned out to be 44%; in assay [7] it was 11%. Also, the results for the inactivation rate constant (kinact) in assay [5] and in assay [6] were 40 h⁻¹ and 3 h⁻¹, respectively.

As to `C/C(=N\N=C(/S)N/N=C(\S)Nc1ccc(Cl)cc1C)c1ccccn1`, the Inhibitory index was 42 in assay [1] and 3.4 in assay [2]. Moreover, in assay [3], the Apparent selectivity (HSV-1/human inhibition index ratio) stood at 12. Further, the inhibition in assay [4] turned out to be 31%; in assay [7] it was 55%. The kinact came to 29 h⁻¹ in assay [5] and 1 h⁻¹ in assay [6].

Take `C/C(=N\N=C(/S)N/N=C(\S)Nc1ccccc1Br)c1ccccn1`: the Inhibitory index in assay [1] is 34; in assay [2] it was 0.16. Also, the Apparent selectivity (HSV-1/human inhibition index ratio) in assay [3] was 210. Besides, the inhibition in assay [4] came to 38%; in assay [7], 14%. The kinact in assay [5] is 21 h⁻¹; in assay [6] it was 0 h⁻¹.

For `C/C(=N\N=C(/S)N/N=C(\S)Nc1ccccn1)c1ccccn1`, the Inhibitory index turned out to be 65 in assay [1] and 2 in assay [2]. Also, the Apparent selectivity (HSV-1/human inhibition index ratio) in assay [3] is 33. In addition, the inhibition in assay [4] came to 57%; in assay [7] it was 67%. Besides, the kinact in assay [5] was found to be 28 h⁻¹; in assay [6] it was 0 h⁻¹.

For `COc1c(Cl)cccc1/N=C(\S)N/N=C(\S)N/N=C(\C)c1ccccn1`, the Inhibitory index in assay [1] worked out at 25; in assay [2], 1. Moreover, the Apparent selectivity (HSV-1/human inhibition index ratio) in assay [3] worked out at 26. For the same compound, the inhibition was determined as 0% in assay [4] and 50% in assay [7]. The results for the kinact in assay [5] and in assay [6] were 25 h⁻¹ and 0 h⁻¹, respectively.

Regarding `C/C(=N\N=C(/S)N/N=C(\S)Nc1cc(Cl)ccc1Cl)c1ccccn1`, the Inhibitory index is 59 in assay [1] and 0.24 in assay [2]. For the same compound, the Apparent selectivity (HSV-1/human inhibition index ratio) in assay [3] is 240. The inhibition was 8% in assay [4] and 20% in assay [7]. In addition, the figures for the kinact in assay [5] and in assay [6] were 55 h⁻¹ and 0 h⁻¹, respectively.

Take `C/C(=N\N=C(/S)N/N=C(\S)NC1CCCC1)c1ccccn1`: the Inhibitory index was 13 in assay [1] and 9.8 in assay [2]. Also, the Apparent selectivity (HSV-1/human inhibition index ratio) in assay [3] came to 1.3. Besides, the inhibition is 7% in assay [4] and 64% in assay [7]. The kinact was found to be 12 h⁻¹ in assay [5] and 3 h⁻¹ in assay [6].

In the case of `C/C(=N\N=C(/S)N/N=C(\S)Nc1ccc(I)cc1)c1ccccn1`, the Inhibitory index in assay [1] stood at 29; in assay [2], 0.05. Also, the Apparent selectivity (HSV-1/human inhibition index ratio) in assay [3] was 560. Further, the inhibition in assay [4] is 24%; in assay [7], 5%. In addition, the kinact in assay [5] was 22 h⁻¹; in assay [6] it was 0 h⁻¹.

With `C/C(=N\N=C(/S)N/N=C(\S)Nc1ccc(C#N)cc1)c1ccccn1`, the Inhibitory index in assay [1] came to 29; in assay [2], 1.7. The Apparent selectivity (HSV-1/human inhibition index ratio) in assay [3] was determined as 17. Besides, the inhibition is 0% in assay [4] and 64% in assay [7]. Besides, the results for the kinact in assay [5] and in assay [6] were 29 h⁻¹ and 0 h⁻¹, respectively.

In the case of `C/C(=N\N=C(/S)N/N=C(\S)Nc1ccccc1I)c1ccccn1`, the values for the Inhibitory index in assay [1] and in assay [2] were 35 and 5.4, respectively. Moreover, in assay [3], the Apparent selectivity (HSV-1/human inhibition index ratio) was 6.5. The inhibition in assay [4] was 18%; in assay [7] it was 23%. In addition, the maximal inactivation rate constant (kinact) in assay [5] came out at 29 h⁻¹; in assay [6], 4 h⁻¹.

`C/C(=N\N=C(/S)N/N=C(\S)Nc1ccccc1Cl)c1cccc[n+]1[O-]` yielded an Inhibitory index in assay [1] of 1.2. The compound also yielded an inhibition in assay [4] of 11%. The maximal inactivation rate constant (kinact) in assay [5] is 1 h⁻¹.

`C/C(=N\N=C(/S)N/N=C(\S)Nc1cccc(Br)c1)c1ccccn1`: the Inhibitory index in assay [1] is 47; in assay [2] it was 2.8. Besides, the Apparent selectivity (HSV-1/human inhibition index ratio) in assay [3] came to 17. For the same compound, the inhibition in assay [4] is 15%; in assay [7], 21%. The kinact in assay [5] stood at 40 h⁻¹; in assay [6], 2 h⁻¹.

Consider `COc1ccccc1/N=C(\S)N/N=C(\S)N/N=C(\C)c1ccccn1`, for which the Inhibitory index in assay [1] amounted to 23; in assay [2], 4.5. For the same compound, in assay [3], the Apparent selectivity (HSV-1/human inhibition index ratio) turned out to be 5.1. Besides, the inhibition in assay [4] stood at 0%; in assay [7] it was 44%. Further, the maximal inactivation rate constant (kinact) in assay [5] came out at 23 h⁻¹; in assay [6], 2.1 h⁻¹.

Turning to `C/C(=N\Nc1nnc(Nc2ccccc2Cl)s1)c1ccccn1`, the Inhibitory index in assay [1] stood at 32. Moreover, in assay [4], the inhibition stood at 53%. The kinact in assay [5] turned out to be 15 h⁻¹.

As to `C/C(=N\N=C(/S)N/N=C(\S)Nc1cc(Cl)c(Cl)cc1Cl)c1ccccn1`, the Inhibitory index in assay [1] is 21; in assay [2] it was 0.03. Further, in assay [3], the Apparent selectivity (HSV-1/human inhibition index ratio) amounted to 680. In addition, the inhibition in assay [4] is 22%; in assay [7], 3%. The figures for the kinact in assay [5] and in assay [6] were 16 h⁻¹ and 0 h⁻¹, respectively.

Regarding `C/C(=N\N=C(/S)N/N=C(\S)Nc1ccccc1C(F)(F)F)c1ccccn1`, the values for the Inhibitory index in assay [1] and in assay [2] were 11 and 5.9, respectively. The Apparent selectivity (HSV-1/human inhibition index ratio) in assay [3] was 1.8. Moreover, the inhibition in assay [4] came to 6%; in assay [7] it was 43%. Besides, the kinact stood at 10 h⁻¹ in assay [5] and 3 h⁻¹ in assay [6].

In turn, `C/C(=N\N=C(/S)N/N=C(\S)Nc1ccc(C(C)(C)C)cc1)c1ccccn1` gave an inhibition in assay [4] of 10%. The kinact in assay [5] was determined as 16 h⁻¹.

`Cc1cccc(/C=N/N=C(\S)N/N=C(\S)Nc2ccccc2Cl)n1`: the Inhibitory index came out at 27 in assay [1] and 1.8 in assay [2]. Moreover, the Apparent selectivity (HSV-1/human inhibition index ratio) in assay [3] amounted to 15. Besides, the inhibition in assay [4] turned out to be 41%; in assay [7], 65%. The kinact came out at 16 h⁻¹ in assay [5] and 0 h⁻¹ in assay [6].

With `C/C(=N\N=C(/S)N/N=C(\S)Nc1ccc(C)cc1)c1ccccn1`, the Inhibitory index came to 21 in assay [1] and 7 in assay [2]. The Apparent selectivity (HSV-1/human inhibition index ratio) in assay [3] was 3. The values for the inhibition in assay [4] and in assay [7] were 25% and 64%, respectively. Besides, the kinact in assay [5] amounted to 16 h⁻¹; in assay [6], 2 h⁻¹.

Turning to `CC(C)C/C(=N\N=C(/S)N/N=C(\S)Nc1ccccc1Cl)c1ccccn1`, the Inhibitory index in assay [1] was 23; in assay [2], 0.33. Besides, in assay [3], the Apparent selectivity (HSV-1/human inhibition index ratio) was determined as 70. For the same compound, the inhibition in assay [4] came out at 38%; in assay [7], 25%. For the same compound, the values for the kinact in assay [5] and in assay [6] were 14 h⁻¹ and 0 h⁻¹, respectively.

In the case of `C/N=C(\S)N/N=C(\S)N/N=C(\C)c1ccccn1`, the Inhibitory index in assay [1] stood at 5; in assay [2], 0.35. The Apparent selectivity (HSV-1/human inhibition index ratio) in assay [3] was found to be 14. Further, the inhibition in assay [4] was determined as 17%; in assay [7] it was 19%. For the same compound, the values for the kinact in assay [5] and in assay [6] were 4 h⁻¹ and 0.1 h⁻¹, respectively.

As to `C/C(=N\N=C(/S)N/N=C(\S)Nc1ccc(Br)cc1)c1ccccn1`, the values for the Inhibitory index in assay [1] and in assay [2] were 57 and 3.2, respectively. Moreover, the Apparent selectivity (HSV-1/human inhibition index ratio) in assay [3] turned out to be 18. For the same compound, the inhibition amounted to 23% in assay [4] and 29% in assay [7]. The results for the kinact in assay [5] and in assay [6] were 44 h⁻¹ and 2 h⁻¹, respectively.

With `C/C(=N\NC(=O)NNC(=O)Nc1ccccc1Cl)c1ccccn1`, in assay [1], the Inhibitory index came to 0. In assay [4], this compound gave an inhibition of 0%. Further, the kinact in assay [5] was determined as 0 h⁻¹.

In assay [1], `C/C(=N\NC(=O)N/N=C(\S)Nc1ccccc1Cl)c1ccccn1` displayed an Inhibitory index of 7.5. The inhibition in assay [4] is 30%. For the same compound, in assay [5], the kinact came out at 5 h⁻¹.

The values are drawn from ChEMBL document CHEMBL1126084, “2-Acetylpyridine thiocarbonohydrazones. Potent inactivators of herpes simplex virus ribonucleotide reductase” (J Med Chem, 1992).
